Sampled rows, rich in hits. Any-hit rate of the full collection: about 2.5%.
SENP8 block-1: SENP8 (human) protease inhibition; Q96LD8; recombinant SENP8, Nedd8 substrate fluorescence; inhibition, % at 20 µM; hit rate 0.64% among 360,000; AID 602440; in the data active = inhibition mostly above about 40%, no sharp cut-off; inactive = mostly below about 27%
SENP8 block-2: blocks the human protease SENP8; inhibition, % at 10 µM; Q96LD8; hit rate 1.2% among 330,000; purified SENP8, Z-RLRGG-aminoluciferin cleavage, luminescence; AID 2540; in the data active = inhibition above about 50%
SENP6 block: blocks the human protease SENP6; Recombinant SENP6 catalytic domain, aminoluciferin luminescence; inhibition, % at 10 µM; hit rate 1.8% among 330,000;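 active = inhibition above about 50% at the single tested dose, limit read from the data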;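 note: plate controls were DMSO wells with enzyme for no effect and DMSO wells lacking enzyme for full effect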
SENP1 FRET inh: inhibitors of human SENP1 SUMO protease catalytic domain. recombinant SENP1 catalytic domain, CyPet-SUMO1-YPet FRET cleavage. inhibition, % at 10 µM. hit rate 0.21% among 360,000. AID 624204;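 active = inhibition at least 30% at 10 µM, raw YFP signal under a set limit, fluorescence ratio 0.5 to 1.5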;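 note: 0% = enzyme with DMSO and 100% = no enzyme wells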
Target sequence (Q9P0U3 419-644 limits assumed): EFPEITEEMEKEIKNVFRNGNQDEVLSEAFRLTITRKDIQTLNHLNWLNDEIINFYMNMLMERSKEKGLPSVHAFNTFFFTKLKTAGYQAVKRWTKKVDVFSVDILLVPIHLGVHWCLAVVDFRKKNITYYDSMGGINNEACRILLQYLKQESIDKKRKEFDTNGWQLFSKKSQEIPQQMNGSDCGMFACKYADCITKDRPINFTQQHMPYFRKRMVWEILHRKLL
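Test system: hSENP1 catalytic domain, recombinant; Amount: 20 pM final SENP1 enzyme; Medium: Tris pH 8 buffer plus EDTA, NaCl, BME, BSA, NP40, catalase; Schedule: 50 min enzyme reaction, room temperature, light-protected; Technique: FRET fluorescence in CFP and YFP emission channels; Controls: no-enzyme wells low, DMSO-plus-enzyme wells high control.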
SENP7 inh: SENP7 protease inhibition. AID 434973. recombinant SENP7, Z-RLRGG-aminoluciferin luminescence, 40 min. Q9BQF6. hit rate 1.5% among 330,000. inhibition, % at 5 µM;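 active = inhibition above about 50% at the single test dose, limit read from the data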;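 note: plate controls were DMSO with enzyme for no effect and no enzyme buffer wells for full effect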
Target sequence (Q9BQF6 706-1050 limits assumed): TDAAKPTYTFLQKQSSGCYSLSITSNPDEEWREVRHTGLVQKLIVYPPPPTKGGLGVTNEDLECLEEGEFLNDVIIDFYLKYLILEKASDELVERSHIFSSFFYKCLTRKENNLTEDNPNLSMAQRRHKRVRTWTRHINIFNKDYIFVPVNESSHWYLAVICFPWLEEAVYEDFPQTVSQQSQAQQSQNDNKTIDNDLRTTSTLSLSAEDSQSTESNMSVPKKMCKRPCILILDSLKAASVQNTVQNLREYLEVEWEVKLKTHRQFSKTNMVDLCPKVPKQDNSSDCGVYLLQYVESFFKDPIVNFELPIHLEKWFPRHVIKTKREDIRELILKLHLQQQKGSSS
SENP8 confirm: confirmation of human SENP8 protease inhibitors; shares compounds with SENP7 inh; Recombinant SENP8, Z-RLRGG-aminoluciferin luminescence, 60 min; inhibition, % at 12.5 µM; hit rate 40% among 6,200;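 active = mean inhibition across replicates above about 50%, limit read from the data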
SENP6 conf: human SENP6 inhibition, confirmed; shares compounds with SENP7 inh; recombinant SENP6, Z-RLRGG-aminoluciferin luminescence; inhibition, % at 12.5 µM; hit rate 58% among 6,200; AID 488915
SENP7 conf: human SENP7 inhibition, confirmed | shares compounds with SENP7 inh | recombinant SENP7, Z-RLRGG-aminoluciferin luminescence, 40 min | inhibition, % at 12.5 µM | hit rate 69% among 6,200 | AID 488917
Casp3 SENP sel: selectivity test for SENP inhibitors: human caspase-3 inhibition | shares compounds with SENP7 inh | purified caspase-3, Z-DEVD-aminoluciferin luminescence, 60 min | inhibition, % at 12.5 µM | hit rate 60% among 6,200;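 active = mean inhibition above about 50%, limit read from the data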;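 note: plate controls were enzyme with DMSO for no effect and wells without caspase-3 for full effect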
SENP luc ctr: counter-screen for SENP inhibitors: luminescence interference. shares compounds with SENP7 inh. Pre-incubated SENP8/Z-RLRGG-aminoluciferin, luciferase luminescence interference. inhibition, % at 12.5 µM. hit rate 39% among 6,200. AID 488919;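 active = mean inhibition above about 50% when retested at one dose, limit read from the data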;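 note: plate controls were DMSO wells with completed reaction for no effect and substrate without enzyme for full effect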
Starred values were filed as active, the others as inactive; . = no result shown.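 Rule for the calls, unless noted: active = mean inhibition above about 50% in the one-dose retest (limit read from the data); inactive = the rest.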

SMILES	SENP8 block-1	SENP8 block-2	SENP6 block	SENP1 FRET inh	SENP7 inh	SENP8 confirm	SENP6 conf	SENP7 conf	Casp3 SENP sel	SENP luc ctr
Oc1c(N=Nc2ccccc2)sc2ccccc12	1.3	94.5*	97.8*	-16.3	98.9*	75.3*	98.2*	103.1*	96.4*	9.9
Cc1ccc(C(=O)NNc2cc(N3CCCC3)nc(N3CCCC3)n2)cc1	.	95.3*	82.2*	.	42.0	51.9*	87.0*	50.4*	-0.6	-2.1
Cc1ccc(NC(=O)c2ccoc2C)cc1C	15.5	92.4*	92.4*	1.1	97.4*	-1.6	93.6*	101.3*	96.0*	93.0*
COc1ccc(C(=O)c2cc3ccc(O)cc3oc2=O)cc1	-275.4	95.5*	99.6*	-30.8	96.7*	96.3*	96.9*	102.5*	98.4*	94.9*
COc1ccc(OC)c(CNC(=O)C2CCC(=O)N2C(C)C)c1 (centres undefined)	10.8	-2.8	-20.5	-0.7	-0.8	.	.	.	.	.
COc1ccc(CNC(=O)c2ccc(CS(=O)(=O)c3ccc(Br)cc3)o2)cc1	13.1	-1.6	9.3	1.5	-2.3	.	.	.	.	.
CCOC(=O)N1CCN(C(=O)C2CCN(C(=O)c3ccc(C(C)(C)C)cc3)CC2)CC1	4.5	3.5	0.3	1.1	2.0	.	.	.	.	.
COc1ccc(-c2nnc(-c3ccccc3O)o2)cc1	-169.2	83.6*	80.5*	1.7	93.0*	51.1*	41.7	66.8*	56.2*	6.5
O=C1CN(C(=O)c2ccc(Cl)c(S(=O)(=O)N3CCc4ccccc43)c2)c2ccccc2N1	8.8	3.6	60.6*	-2.5	6.8	-5.5	-8.1	-7.6	-4.1	-3.9
CN1C(=O)CC(Nc2cccc3cccc(N)c23)C1=O (centres undefined)	13.2	44.5	-9.8	-7.3	61.3*	9.4	23.5	6.7	-1.7	-3.4
Cc1ccsc1/C=N/n1cnnc1	11.4	-7.7	-36.0	-0.3	-2.6	.	.	.	.	.
O=C(Nc1ccc2c(c1)OCCO2)c1ccccn1	2.4	82.1*	88.5*	-0.6	89.0*	89.4*	89.2*	100.0*	96.8*	92.1*
O=C(COC(=O)c1ccc([N+](=O)[O-])s1)Nc1ncc(C(F)(F)F)cc1Cl	9.5	-7.2	71.4*	1.1	10.1	30.9	84.0*	36.0	1.0	-2.9
Nc1ccc(N=Nc2ccccc2O)c(N)c1	39.9	69.9*	82.9*	5.7	79.3*	76.8*	80.7*	94.7*	57.0*	82.2*
CN(C)c1ccc(/C=N/Nc2cccc(C(=O)O)c2)cc1	-51.7	96.2*	98.8*	-14.6	5.2	98.0*	101.5*	104.3*	99.7*	99.9*
Brc1ccccc1-c1nc2c3ccccc3ncn2n1	-212.2	77.3*	90.9*	4.7	10.8	-5.5	29.2	68.1*	39.2	55.8*
Cc1ccc(NC(=O)c2ccc3c(c2)OCCO3)cc1C	8.8	85.9*	90.8*	0.0	91.9*	-10.8	86.1*	98.4*	85.7*	88.2*
Cc1cccc(C(=O)Nc2nnc(SCC(=O)Nc3ccc4c(c3)oc3ccccc34)s2)c1	-19.4	-15.5	-43.4	-1.7	-3.4	.	.	.	.	.
Cc1cc(NC(=O)c2ccccc2)sc1C	0.1	89.8*	94.2*	2.2	94.0*	0.9	96.3*	102.7*	96.3*	95.2*
COc1cc2c(cc1OC)CN(C(=O)C1CCN(S(=O)(=O)c3ccccc3F)CC1)CC2	7.7	0.1	-15.4	0.2	-4.2	.	.	.	.	.
Oc1cccc2ccc(/C=C/c3c(F)cccc3Cl)nc12	-33.4	85.3*	95.3*	3.3	94.1*	23.2	60.4*	37.0	63.5*	4.3
COc1cccc(C(=O)/C=C2\Sc3ccccc3N2C)c1	-400.6	59.8*	10.0	-144.5	49.9	-6.5	73.3*	92.6*	73.3*	19.3
COc1ccc(C(=O)Oc2cc(C)c(CN3CCOCC3)cc2C)cc1OC	10.3	6.7	-6.3	-0.6	-0.8	.	.	.	.	.
O=C1/C(=C\c2ccc(-c3ccccc3[N+](=O)[O-])o2)C(c2ccccc2)=NN1c1ccccc1	35.6	3.7	57.6*	1.6	10.6	-18.2	-7.4	-7.4	-10.0	-5.7
Cc1[nH]n(C(N)=S)c(=O)c1N=Nc1cccc([N+](=O)[O-])c1C	38.6	87.7*	95.6*	3.0	71.4*	95.9*	95.3*	101.8*	92.2*	88.0*
SMILES	SENP8 block-1	SENP8 block-2	SENP6 block	SENP1 FRET inh	SENP7 inh	SENP8 confirm	SENP6 conf	SENP7 conf	Casp3 SENP sel	SENP luc ctr
Cc1sc(NC(=O)c2ccc(Br)s2)c(C(N)=O)c1C	-54.1	25.9	76.3*	-1.6	50.6*	24.8	19.9	44.6	22.4	10.7
Nc1nc(Nc2ccc(Cl)cc2)nc2ccccc12	-271.5	95.4*	97.8*	0.0	97.3*	96.1*	96.8*	100.8*	93.0*	94.6*
Nc1ccccc1C#Cc1ccccc1	-459.4	56.9*	66.9*	-3.3	65.6*	49.0	75.5*	91.2*	59.2*	63.1*
CCCCOc1ccc(-c2cnc3ccccc3n2)cc1	-407.0	90.9*	96.1*	-5.4	94.5*	52.3*	64.1*	55.3*	82.7*	20.5
Cc1oc(-c2ccc3c(c2)OCCO3)cc1C(=O)O	6.3	96.8*	99.0*	2.3	97.8*	97.9*	100.8*	103.9*	99.0*	98.8*
O=C(Oc1ccc(/C=N/O)cc1)c1ccccc1Cl	-6.4	63.3*	86.1*	2.5	71.1*	81.1*	77.1*	93.8*	77.4*	75.4*
COc1cccc(C(NC(C)=O)c2nc(-c3cccc(C(=O)O)c3)cs2)c1 (centres undefined)	13.6	.	.	1.3	.	.	.	.	.	.
CCOC(=O)C1=CN(Cc2ccco2)S(=O)(=O)N(C)C1c1ccc(F)c(Cl)c1 (centres undefined)	13.3	.	.	0.8	0.8	.	.	.	.	.
Cc1ccc(Nc2nc3nonc3[nH]c2=O)cc1Cl	-12.0	50.0*	79.8*	-4.9	9.4	68.5*	63.8*	75.3*	34.5	70.1*
COc1ccc(-c2nc(-c3ccc(Br)o3)no2)cc1OC	2.2	10.0	3.2	-0.4	14.4	.	.	.	.	.
O=C(Nc1ccc2c(c1)OCCO2)c1ccc2ccccc2n1	-3.9	54.2*	17.7	-1.3	64.5*	-4.5	65.7*	89.9*	56.3*	32.8
O=C(/C=C/c1ccccc1)Nc1sc2c(c1C(=O)O)CCC2	0.5	68.8*	-4.8	2.9	7.4	-5.4	73.6*	90.4*	73.1*	81.4*

Bioassay records from PubChem BioAssay.
